Data as given in ChEMBL document CHEMBL4371095, “Triazole-Based Inhibitors of the Wnt/β-Catenin Signaling Pathway Improve Glucose and Lipid Metabolisms in Diet-Induced Obese Mice” (J Med Chem, 2019).
The source made the active and inactive calls. The calls are words filed in the database; no cut-off is given here.

Tests used:
[1] = Inhibition of Wnt3a activated Wnt/beta-catenin signaling (unknown origin) expressed in HEK293 cells harboring TCF/LEF-responsive luciferase preincubated with cells followed by Wnt3a addition and measured after 24 hrs by luciferase reporter gene assay; assay type: cell-based; details: Homo sapiens
Procedure, shortened: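 HEK293 cells stably carrying TOPFlash/GFP were plated at 2000/well in DMEM with 10% FBS and kept overnight at 37 °C. Compound was pin-transferred, then recombinant human Wnt-3a was added (200 ng/mL working stock). After 24 h at 37 °C, ONE-Glo luminescence was read after 30 min. IC50 is mean ± SE from three independent experiments.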

[2] = Inhibition of LiCl activated Wnt/beta-catenin signaling (unknown origin) expressed in HEK293 cells harboring TCF/LEF-responsive luciferase preincubated with cells followed by LiCl addition and measured after 24 hrs by luciferase reporter gene assay; assay type: cell-based; details: Homo sapiens
Procedure, shortened: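 HEK293 cells carrying the TCF/LEF TOPFlash firefly luciferase reporter were stimulated with LiCl and treated with compound for 24 h. Luminescence was read, and IC50 was fitted from concentration–response data; mean ± S.D., n = 4.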

HEK293 [3] = assay: Inhibition of Wnt3a activated Wnt/beta-catenin/Axin signaling (unknown origin) expressed in HEK293 cells assessed as stabilization of Axin1 protein at 1 to 10 uM after 2 hrs by Western blot method; assay type: cell-based; details: Homo sapiens
Procedure, shortened: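 HEK293 cells stimulated with WNT3a were treated with compound for 2 h. Cells were lysed in 10 mM HEPES, 100 μM EDTA, 10 mM KCl, 0.5% NP40, protein was quantified by BCA, and β-catenin and Axin1 were resolved on 10% SDS-PAGE and immunoblotted.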

HEK293 [4] = assay: Inhibition of 25 to 50 mM LiCl activated Wnt/beta-catenin signaling (unknown origin) expressed in HEK293 cells harboring TCF/LEF-responsive luciferase at 0.1 uM preincubated with cells followed by LiCl addition and measured after 24 hrs by luciferase reporter gene assay; assay type: cell-based; details: Homo sapiens
HEK293 [5] = assay: Inhibition of Wnt (unknown origin)/FLAG-tagged human beta-catenin signaling expressed in HEK293 cells harboring TCF/LEF-responsive luciferase at 100 nM measured after 24 hrs by luciferase reporter gene assay; assay type: cell-based
Procedure, shortened: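 HEK293 cells were transfected for 16 h with TOPFlash or FOPFlash, Renilla, and pcDNA3 wild-type or S33Y β-catenin. Compound was then added for a further 24 h. Firefly/Renilla dual-luciferase ratio was the read-out.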

HepG2 = assay: Inhibition of Wnt/beta-catenin deletion mutant signaling in human HepG2 cells at 50 nM after 24 hrs by luciferase reporter gene assay; assay type: cell-based
Procedure, shortened: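 HepG2 cells carry the CTNNB1 Δ25–140 deletion and were transfected with the TCF/LEF luciferase reporter constructs. Compound was applied and reporter luminescence measured; mean ± S.D., n = 3.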

Mus musculus [6] = species on record: Mus musculus; assay: Inhibition of Wnt/beta-catenin/Axin signaling in mouse hepatocytes assessed as decrease in G6PASE mRNA level at 5 uM by qPCR analysis; assay type: cell-based
Procedure, shortened: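 Normal mouse hepatocytes were treated with 5 μM compound, and lipogenic and gluconeogenic gene mRNA was measured by qPCR; mean ± S.D. of triplicates.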

[7] = Half life in mouse at 10 mg/kg, po or 10 mg/kg, iv administered as single dose by LC-MS analysis; assay type: ADME, organism-based; details: in vivo
Procedure, shortened: (§1)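 Compound was dissolved at 1 mg/ml in 10% Kolliphor EL and 10% polyethylene glycol in saline. Ten mice were split into intravenous and oral groups and given a single 10 mg/kg dose. Tail-vein blood was sampled at several time points and analysed by LC/MS/MS.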

[8] = Cmax in mouse at 10 mg/kg, po administered as single dose by LC-MS analysis; assay type: ADME, organism-based; design: dose 10 mg/kg, route oral; details: in vivo; procedure, shortened: as §1
Mus musculus [9] = assay: Decrease in hepatic SREBP1 mRNA level in high fat diet fed C57BL/6J mouse at 40 mg/kg, ip administered every 2 days for 11 weeks by qPCR analysis; assay type: functional, organism-based
Procedure, shortened: (§2)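 Male mice, 8 weeks old, fed a 45% kcal fat diet for 6 weeks, then dosed i.p. every 2 days in corn oil vehicle for 11 weeks. Liver mRNA of the indicated genes was quantified at sacrifice; mean ± SEM, n = 5 per group.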

Mus musculus [10] = assay: Decrease in hepatic FGF21 mRNA level in high fat diet fed C57BL/6J mouse at 40 mg/kg, ip administered every 2 days for 11 weeks by qPCR analysis; assay type: functional, organism-based; procedure, shortened: as §2
Mus musculus [11] = assay: Decrease in hepatic ACAT2 mRNA level in high fat diet fed C57BL/6J mouse at 40 mg/kg, ip administered every 2 days for 11 weeks by qPCR analysis; assay type: functional, organism-based; procedure, shortened: as §2
Mus musculus [12] = assay: Decrease in hepatic […] mRNA level in high fat diet fed C57BL/6J mouse at 40 mg/kg, ip administered every 2 days for 11 weeks by qPCR analysis; assay type: functional, organism-based; procedure, shortened: as §2
Mus musculus [13] = assay: Decrease in hepatic ACC1 mRNA level in high fat diet fed C57BL/6J mouse at 40 mg/kg, ip administered every 2 days for 11 weeks by qPCR analysis; assay type: functional, organism-based; procedure, shortened: as §2
Mus musculus [14] = assay: Effect on hepatic PEPCK mRNA level in normal chow diet fed C57BL/6J mouse at 40 mg/kg, ip administered every 2 days for 11 weeks by qPCR analysis; assay type: ADME, organism-based; details: in vivo
Procedure, shortened: (§3)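 Male mice, 8 weeks old, kept on normal chow throughout and dosed i.p. every 2 days in corn oil vehicle for 11 weeks. Body weight gain, liver/body weight ratio, and liver mRNA of the indicated genes were measured at sacrifice; mean ± SEM, n = 5 per group where stated.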

Mus musculus [15] = assay: Effect on hepatic GCK mRNA level in normal chow diet fed C57BL/6J mouse at 40 mg/kg, ip administered every 2 days for 11 weeks by qPCR analysis; assay type: ADME, organism-based; details: in vivo; procedure, shortened: as §3
Mus musculus [16] = assay: Effect on hepatic SREBP1 mRNA level in normal chow diet fed C57BL/6J mouse at 40 mg/kg, ip administered every 2 days for 11 weeks by qPCR analysis; assay type: ADME, organism-based; details: in vivo; procedure, shortened: as §3
Mus musculus [17] = assay: Effect on hepatic FASN mRNA level in normal chow diet fed C57BL/6J mouse at 40 mg/kg, ip administered every 2 days for 11 weeks by qPCR analysis; assay type: ADME, organism-based; details: in vivo; procedure, shortened: as §3
Mus musculus [18] = assay: Effect on liver weight adjusted by body weight gain in normal chow diet fed C57BL/6J mouse at 40 mg/kg, ip administered every 2 days for 11 weeks; assay type: ADME, organism-based; details: in vivo; procedure, shortened: as §3
[19] = Toxicity in high fat diet fed C57BL/6J mouse assessed as serum cholesterol level at 40 mg/kg, ip administered every 2 days for 11 weeks (reference value: 316 +/- 25 mg/dl); assay type: organism-based; details: in vivo
[20] = Toxicity in high fat diet fed C57BL/6J mouse assessed as serum creatinine level at 40 mg/kg, ip administered every 2 days for 11 weeks by Jaffe's reaction analysis (reference value: 0.3 +/- 0.02 mg/dl); assay type: organism-based; details: in vivo
[21] = Toxicity in high fat diet fed C57BL/6J mouse assessed as serum triglyceride level at 40 mg/kg, ip administered every 2 days for 11 weeks (reference value: 93.5 +/- 12.1 mg/dl); assay type: organism-based; details: in vivo
[22] = Toxicity in normal chow diet fed C57BL/6J mouse assessed as serum AST level at 40 mg/kg, ip administered every 2 days for 11 weeks (reference value: 119 +/- 28.3 U/L); assay type: organism-based; details: in vivo
[23] = Toxicity in normal chow diet fed C57BL/6J mouse assessed as serum creatinine level at 40 mg/kg, ip administered every 2 days for 11 weeks by Jaffe's reaction analysis (reference value: 0.2 +/- 0.01 mg/dl); assay type: organism-based; details: in vivo

In the case of `Cc1ccccc1-n1nnc(C(=O)Nc2ccc3ccccc3n2)c1C`, the IC50 [1] is reported as 4.1 nM, the IC50 [2] is reported as 6 nM and the inhibition (HEK293 [3]) is reported as “Active”. For the same compound, the inhibition (HEK293 [4]) was “Active”, the inhibition (HEK293 [5]) was “Active” and the inhibition (HepG2) was “inactive”. The inhibition (Mus musculus [6]) was “Active”, the half-life [7] was 2.8 to 3.3 h and the Cmax [8] was 2200 ng/mL. The Activity (Mus musculus [9]) was “Active”, the Activity (Mus musculus [10]) was “Active” and the Activity (Mus musculus [11]) was “Active”. For the same compound, the Activity (Mus musculus [12]) was “Active”, the Activity (Mus musculus [13]) was “Active” and the Activity (Mus musculus [14]) was “Non-Toxic”. The Activity (Mus musculus [15]) was “Non-Toxic”, the Activity (Mus musculus [16]) was “Non-Toxic” and the Activity (Mus musculus [17]) was “Non-Toxic”. For the same compound, the Activity (Mus musculus [18]) was “Non-Toxic”, the Activity [19] was 223 mg/dL and the Activity [20] was 0.2 mg/dL. It also gave an Activity [21] of 85.3 mg/dL, an Activity [22] of 74.5 U/L and an Activity [23] of 0.2 mg/dL.
